The values below come from paper PMC5766692 (Journal of Ginseng Research, 2017).

The format of data set [1] is in vivo, Sprague Dawley rats. The note with it: rat plasma, oral WG, RG, FG extracts and free ginsenosides; for Time of first peak of the plasma concentration-time curve / Time of second peak of the plasma concentration-time curve: bimodal curve. In a few lines:
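Male Sprague Dawley rats (240–260 g), fasted 12 h with water allowed, 5 per group. Dosed orally with 70% ethanol ginseng decoctions or a water mixture of pure ginsenosides (25, 86, 45, 42 mg/kg). Retro-orbital blood taken 0.083–36 h; plasma acetonitrile-precipitated with digoxin IS, dried, redissolved in methanol. Analysed by C18 UPLC-MS/MS in positive ion mode; profiles mean ± SD.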

Data set [2] is classed as in vivo, Sprague Dawley rats. The note with it: rats, 30 min after oral RG, WG, FG extracts and free ginsenosides; heart, liver, spleen, lungs, kidneys, brain, muscle, testes.
Data set [3] is described as follows: Stability of the analytes in rat plasma under different conditions. Type of data set: in vitro ADME. The note with it: for Freeze–thaw stability, accuracy (mean ± SD): three freeze (−80°C)-thaw (room temperature) cycles; for Long-term stability, accuracy (mean ± SD): −80°C for 1 mo. The gist of the method:
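Rat plasma QC samples (low, medium, high) run in five replicates by UPLC-MS/MS with digoxin IS. Long-term: stored at −80°C for 1 mo. Freeze–thaw: three cycles of −80°C freezing and room-temperature thawing. Post-preparative: extracted QC samples held in the autosampler at 15°C for 24 h. Precision […] taken as relative standard deviation of QC concentrations.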

Data set [4] is described as follows: Stability of the analytes in rat tissue homogenates under different conditions. Type of data set: in vitro ADME. The note with it: for Short-term stability, accuracy (mean ± SD) / Freeze–thaw stability, accuracy (mean ± SD) / Long-term stability, accuracy (mean ± SD): tissue; for Freeze–thaw stability, accuracy (mean ± SD): three freeze (−80°C)-thaw (room temperature) cycles; for Long-term stability, accuracy (mean ± SD): −80°C for 1 mo. The gist of the method: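 Tissues rinsed in pH 7.4 sodium phosphate buffer, 0.5 g homogenised in 1 mL saline, then acetonitrile and digoxin IS added. Supernatant dried and redissolved in methanol for UPLC-MS/MS. QC tissue samples run in five replicates after storage at −80°C for 1 mo. Brain QC samples also put through three −80°C/room-temperature freeze–thaw cycles.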

The conditions of data set [5]: mouse; higher than free ginsenoside Re; cited from earlier work.

`CC(C)=CCC[C@](C)(O[C@@H]1O[C@H](CO)[C@@H](O)[C@H](O)[C@H]1O)[C@H]1CC[C@]2(C)[C@@H]1[C@H](O)C[C@@H]1[C@@]3(C)CC[C@H](O)C(C)(C)[C@@H]3[C@@H](O[C@@H]3O[C@H](CO)[C@@H](O)[C@H](O)[C@H]3O[C@@H]3O[C@@H](C)[C@H](O)[C@@H](O)[C@H]3O)C[C@]12C` [Re]: in data set [1], the “Time of first peak of the plasma concentration-time curve” value was in the range of 15 to 30 min. Moreover, in data set [1], the “Time of second peak of the plasma concentration-time curve” value lay within 8 to 12 h. Moreover, the “Tissue distribution (main tissues)” value in data set [2] was “mainly distributed in the heart and lungs”. In addition, the “Short-term stability, accuracy (mean ± SD)” value came to 102.5 ± 9.0% in data set [3] (plasma, spiked 0.1 μg/mL); 94.4 ± 4.4% in data set [3] (plasma, spiked 0.5 μg/mL); 97.6 ± 3.5% in data set [3] (plasma, spiked 1.0 μg/mL); 92.2 ± 8.7% in data set [4] (spiked 0.01 μg/mL); 96.6 ± 2.8% in data set [4] (spiked 0.05 μg/mL); 92.4 ± 4.8% in data set [4] (spiked 0.2 μg/mL). The “Freeze–thaw stability, accuracy (mean ± SD)” value in data set [3] (plasma, spiked 0.1 μg/mL) came out at 93.3 ± 6.2%; in data set [3] (plasma, spiked 0.5 μg/mL), 97.5 ± 7.0%; in data set [3] (plasma, spiked 1.0 μg/mL), 99.0 ± 7.4%; in data set [4] (spiked 0.01 μg/mL), 92.7 ± 8.0%; in data set [4] (spiked 0.05 μg/mL), 103.5 ± 5.5%; in data set [4] (spiked 0.2 μg/mL) it was 100.7 ± 7.4%. Besides, the “Long-term stability, accuracy (mean ± SD)” value is recorded as 96.6 ± 4.1% in data set [3] (plasma, spiked 0.1 μg/mL); 98.7 ± 5.0% in data set [3] (plasma, spiked 0.5 μg/mL); 92.2 ± 7.4% in data set [3] (plasma, spiked 1.0 μg/mL); 93.2 ± 5.8% in data set [4] (spiked 0.01 μg/mL); 105.5 ± 9.4% in data set [4] (spiked 0.05 μg/mL); 103.8 ± 6.5% in data set [4] (spiked 0.2 μg/mL). The “Stability in rat plasma during sample extraction and storage” value in data set [3] is recorded as “stable”. Besides, in data set [4], the “Stability in the various tissue homogenates during sample extraction and storage” value is given as “stable”. Further, in data set [5], the “Absorption of ginsenoside Re from ginseng berry extract” value was 0.33–0.75%.
Take `CC(C)=CCC[C@](C)(O[C@@H]1O[C@H](CO)[C@@H](O)[C@H](O)[C@H]1O)[C@H]1CC[C@]2(C)[C@@H]1[C@H](O)C[C@@H]1[C@@]3(C)CC[C@H](O[C@@H]4O[C@H](CO)[C@@H](O)[C@H](O)[C@H]4O[C@@H]4O[C@H](CO)[C@@H](O)[C@H](O)[C@H]4O)C(C)(C)[C@@H]3CC[C@]12C` [Rd]: the “Time of first peak of the plasma concentration-time curve” value in data set [1] is 15 to 30 min. Further, the “Time of second peak of the plasma concentration-time curve” value in data set [1] is 8 to 12 h. For the same molecule, the “Tissue distribution (main tissues)” value in data set [2] is “mainly distributed in the kidneys”. Besides, the “Short-term stability, accuracy (mean ± SD)” value worked out at 92.3 ± 4.3% in data set [3] (plasma, spiked 0.1 μg/mL); 94.6 ± 5.2% in data set [3] (plasma, spiked 1.0 μg/mL); 105.3 ± 6.0% in data set [3] (plasma, spiked 2.0 μg/mL); 107.2 ± 7.3% in data set [4] (spiked 0.2 μg/mL); 106.4 ± 8.5% in data set [4] (spiked 0.5 μg/mL); 93.8 ± 5.1% in data set [4] (spiked 1.0 μg/mL). The “Freeze–thaw stability, accuracy (mean ± SD)” value in data set [3] (plasma, spiked 0.1 μg/mL) amounted to 92.5 ± 7.7%; in data set [3] (plasma, spiked 1.0 μg/mL) it was 106.5 ± 6.5%; in data set [3] (plasma, spiked 2.0 μg/mL), 104.3 ± 8.6%; in data set [4] (spiked 0.2 μg/mL), 96.5 ± 8.4%; in data set [4] (spiked 0.5 μg/mL), 95.7 ± 9.5%; in data set [4] (spiked 1.0 μg/mL) it was 99.6 ± 3.4%. Further, the “Long-term stability, accuracy (mean ± SD)” value in data set [3] (plasma, spiked 0.1 μg/mL) is 93.6 ± 8.5%; in data set [3] (plasma, spiked 1.0 μg/mL), 102.3 ± 9.6%; in data set [3] (plasma, spiked 2.0 μg/mL) it was 102.5 ± 2.3%; in data set [4] (spiked 0.2 μg/mL) it was 95.5 ± 5.6%; in data set [4] (spiked 0.5 μg/mL), 92.0 ± 9.4%; in data set [4] (spiked 1.0 μg/mL), 94.4 ± 7.0%. The “Stability in rat plasma during sample extraction and storage” value in data set [3] is given as “stable”. In addition, in data set [4], the “Stability in the various tissue homogenates during sample extraction and storage” value is listed as “stable”.
Turning to `CC(C)=CCC[C@](C)(O[C@@H]1O[C@H](CO)[C@@H](O)[C@H](O)[C@H]1O)[C@H]1CC[C@]2(C)[C@@H]1[C@H](O)C[C@@H]1[C@@]3(C)CC[C@H](O)C(C)(C)[C@@H]3[C@@H](O[C@@H]3O[C@H](CO)[C@@H](O)[C@H](O)[C@H]3O)C[C@]12C` [Rg1], the “Time of first peak of the plasma concentration-time curve” value in data set [1] was 15 to 30 min. Further, the “Time of second peak of the plasma concentration-time curve” value in data set [1] lay in the range of 8 to 12 h. Besides, in data set [2], the “Tissue distribution (main tissues)” value was “extensively distributed in the heart, lungs, and kidneys”. The “Short-term stability, accuracy (mean ± SD)” value in data set [3] (plasma, spiked 0.5 μg/mL) turned out to be 102.0 ± 6.4%; in data set [3] (plasma, spiked 1.0 μg/mL) it was 93.2 ± 7.0%; in data set [3] (plasma, spiked 2.0 μg/mL), 92.1 ± 8.6%; in data set [4] (spiked 0.01 μg/mL), 92.2 ± 2.3%; in data set [4] (spiked 0.05 μg/mL), 102.5 ± 3.1%; in data set [4] (spiked 0.2 μg/mL) it was 92.3 ± 6.6%. Further, the “Freeze–thaw stability, accuracy (mean ± SD)” value in data set [3] (plasma, spiked 0.5 μg/mL) was 106.1 ± 3.4%; in data set [3] (plasma, spiked 1.0 μg/mL) it was 107.0 ± 8.2%; in data set [3] (plasma, spiked 2.0 μg/mL) it was 94.3 ± 4.0%; in data set [4] (spiked 0.01 μg/mL), 100.2 ± 3.6%; in data set [4] (spiked 0.05 μg/mL), 93.5 ± 9.1%; in data set [4] (spiked 0.2 μg/mL) it was 95.3 ± 6.6%. Further, the “Long-term stability, accuracy (mean ± SD)” value in data set [3] (plasma, spiked 0.5 μg/mL) turned out to be 103.7 ± 8.0%; in data set [3] (plasma, spiked 1.0 μg/mL), 103.1 ± 9.4%; in data set [3] (plasma, spiked 2.0 μg/mL), 94.6 ± 5.6%; in data set [4] (spiked 0.01 μg/mL), 101.9 ± 5.3%; in data set [4] (spiked 0.05 μg/mL), 94.7 ± 7.4%; in data set [4] (spiked 0.2 μg/mL) it was 92.3 ± 7.5%. The “Stability in rat plasma during sample extraction and storage” value in data set [3] was “stable”. In addition, the “Stability in the various tissue homogenates during sample extraction and storage” value in data set [4] is on record as “stable”.
On to `CC(C)=CCC[C@](C)(O[C@@H]1O[C@H](CO[C@@H]2O[C@H](CO)[C@@H](O)[C@H](O)[C@H]2O)[C@@H](O)[C@H](O)[C@H]1O)[C@H]1CC[C@]2(C)[C@@H]1[C@H](O)C[C@@H]1[C@@]3(C)CC[C@H](O[C@@H]4O[C@H](CO)[C@@H](O)[C@H](O)[C@H]4O[C@@H]4O[C@H](CO)[C@@H](O)[C@H](O)[C@H]4O)C(C)(C)[C@@H]3CC[C@]12C` [Rb1], for which the “Time of the single peak of the plasma concentration-time curve” value in data set [1] fell in the range of 8 to 10 h. The “Tissue distribution (main tissues)” value in data set [2] was “mainly distributed in the heart”. Also, the “Short-term stability, accuracy (mean ± SD)” value is listed as 91.3 ± 5.3% in data set [3] (plasma, spiked 2.0 μg/mL); 91.5 ± 6.8% in data set [3] (plasma, spiked 5.0 μg/mL); 94.4 ± 7.9% in data set [3] (plasma, spiked 10 μg/mL); 102.4 ± 5.1% in data set [4] (spiked 0.2 μg/mL); 101.1 ± 7.0% in data set [4] (spiked 0.5 μg/mL); 105.0 ± 5.1% in data set [4] (spiked 1.0 μg/mL). Besides, the “Freeze–thaw stability, accuracy (mean ± SD)” value in data set [3] (plasma, spiked 2.0 μg/mL) is reported as 96.2 ± 8.5%; in data set [3] (plasma, spiked 5.0 μg/mL), 103.3 ± 6.0%; in data set [3] (plasma, spiked 10 μg/mL), 98.5 ± 8.2%; in data set [4] (spiked 0.2 μg/mL), 108.5 ± 6.0%; in data set [4] (spiked 0.5 μg/mL), 109.2 ± 8.1%; in data set [4] (spiked 1.0 μg/mL), 103.7 ± 7.0%. Further, the “Long-term stability, accuracy (mean ± SD)” value in data set [3] (plasma, spiked 2.0 μg/mL) is on record as 95.6 ± 7.7%; in data set [3] (plasma, spiked 5.0 μg/mL), 106.6 ± 6.8%; in data set [3] (plasma, spiked 10 μg/mL), 93.9 ± 8.5%; in data set [4] (spiked 0.2 μg/mL), 104.5 ± 8.6%; in data set [4] (spiked 0.5 μg/mL) it was 108.1 ± 6.7%; in data set [4] (spiked 1.0 μg/mL) it was 101.0 ± 8.7%. In addition, the “Post-preparative stability, accuracy (mean ± SD)” value in data set [3] (plasma, spiked 10 μg/mL, extracted samples in automatic sampler at 15°C for 24 h) is given as 94.5 ± 8.0%. The “Stability in rat plasma during sample extraction and storage” value in data set [3] was “stable”. For the same molecule, the “Stability in the various tissue homogenates during sample extraction and storage” value in data set [4] was “stable”.
